Data: ChEMBL document CHEMBL5058577, “EUbOPEN Chemogenomics Library 2 (Multiplex)” (2022)

System: Fibroblast
Experiment: Multiplex assay against human fibroblast
Type: toxicity, cell-based
In short: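 Live cells carried four stains from seeding: Hoechst33342, BioTracker Green Microtubule Cytoskeleton Dye, MitoTracker Red and Annexin V Alexa Fluor 680. They were imaged on a CQ1 microscope at 37°C and 5% CO2 after compound addition. Using CellPathfinder machine-learning gating, cells were split into Hoechst high-intensity objects or normal cells, normal cells into healthy, pyknosed or fragmented nuclei, and pyknosed cells into mitotic or apoptotic; tubulin, mitochondrial-mass and membrane-permeability phenotypes are per cents of healthy-nucleus cells.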

[1] = 12 h, 1 µM, compound concentration 1 uM, replicate 1
[2] = 12 h, 1 µM, compound concentration 1 uM, replicate 2
[3] = 12 h, 10 µM, compound concentration 10 uM, replicate 1
[4] = 12 h, 10 µM, compound concentration 10 uM, replicate 2
[5] = 24 h, 1 µM, compound concentration 1 uM, replicate 1
[6] = 24 h, 1 µM, compound concentration 1 uM, replicate 2
[7] = 24 h, 10 µM, compound concentration 10 uM, replicate 1
[8] = 24 h, 10 µM, compound concentration 10 uM, replicate 2
[9] = 48 h, 1 µM, compound concentration 1 uM, replicate 1
[10] = 48 h, 1 µM, compound concentration 1 uM, replicate 2
[11] = 48 h, 10 µM, compound concentration 10 uM, replicate 1
[12] = 48 h, 10 µM, compound concentration 10 uM, replicate 2

## CC(=O)Nc1cccc2c1c(Sc1ccc(Cl)cc1)c(C)n2CC(=O)O [AZD1981]
[1]
  Population Apoptotic (%): 27%
  Population Fragmented Nuclei (%): 18%
  Population Healthy Nuclei (%): 61%
  Population Hoechst High Intensity Objects (%): 1%
  Population Membrane Permeable-Phenotype (%): 2%
  Population Mitochondria Different-Phenotype (%): 9%
  Population Mitotic Cells (%): 72%
  Population Normal (%): 98%
  Population Pyknosed Nuclei (%): 19%
  Population Tubulin-Different-Phenotype (%): 33%
  Total Cell Count: 173
[2]
  Population Apoptotic (%): 37%
  Population Fragmented Nuclei (%): 31%
  Population Healthy Nuclei (%): 47%
  Population Hoechst High Intensity Objects (%): 3%
  Population Membrane Permeable-Phenotype (%): 14%
  Population Mitochondria Different-Phenotype (%): 7%
  Population Mitotic Cells (%): 62%
  Population Normal (%): 96%
  Population Pyknosed Nuclei (%): 21%
  Population Tubulin-Different-Phenotype (%): 55%
  Total Cell Count: 118
[3]
  Population Apoptotic (%): 40%
  Population Fragmented Nuclei (%): 16%
  Population Healthy Nuclei (%): 64%
  Population Hoechst High Intensity Objects (%): 3%
  Population Membrane Permeable-Phenotype (%): 2%
  Population Mitochondria Different-Phenotype (%): 3%
  Population Mitotic Cells (%): 60%
  Population Normal (%): 96%
  Population Pyknosed Nuclei (%): 19%
  Population Tubulin-Different-Phenotype (%): 24%
  Total Cell Count: 133
[4]
  Population Apoptotic (%): 33%
  Population Fragmented Nuclei (%): 35%
  Population Healthy Nuclei (%): 42%
  Population Hoechst High Intensity Objects (%): 4%
  Population Membrane Permeable-Phenotype (%): 8%
  Population Mitochondria Different-Phenotype (%): 0%
  Population Mitotic Cells (%): 66%
  Population Normal (%): 95%
  Population Pyknosed Nuclei (%): 22%
  Population Tubulin-Different-Phenotype (%): 35%
  Total Cell Count: 112
[5]
  Population Apoptotic (%): 53%
  Population Fragmented Nuclei (%): 19%
  Population Healthy Nuclei (%): 63%
  Population Hoechst High Intensity Objects (%): 6%
  Population Membrane Permeable-Phenotype (%): 2%
  Population Mitochondria Different-Phenotype (%): 2%
  Population Mitotic Cells (%): 46%
  Population Normal (%): 93%
  Population Pyknosed Nuclei (%): 16%
  Population Tubulin-Different-Phenotype (%): 28%
  Total Cell Count: 168
[6]
  Population Apoptotic (%): 36%
  Population Fragmented Nuclei (%): 30%
  Population Healthy Nuclei (%): 53%
  Population Hoechst High Intensity Objects (%): 3%
  Population Membrane Permeable-Phenotype (%): 7%
  Population Mitochondria Different-Phenotype (%): 7%
  Population Mitotic Cells (%): 63%
  Population Normal (%): 96%
  Population Pyknosed Nuclei (%): 15%
  Population Tubulin-Different-Phenotype (%): 53%
  Total Cell Count: 128
[7]
  Population Apoptotic (%): 41%
  Population Fragmented Nuclei (%): 13%
  Population Healthy Nuclei (%): 68%
  Population Hoechst High Intensity Objects (%): 4%
  Population Membrane Permeable-Phenotype (%): 2%
  Population Mitochondria Different-Phenotype (%): 5%
  Population Mitotic Cells (%): 58%
  Population Normal (%): 95%
  Population Pyknosed Nuclei (%): 18%
  Population Tubulin-Different-Phenotype (%): 17%
  Total Cell Count: 135
[8]
  Population Apoptotic (%): 55%
  Population Fragmented Nuclei (%): 36%
  Population Healthy Nuclei (%): 43%
  Population Hoechst High Intensity Objects (%): 6%
  Population Membrane Permeable-Phenotype (%): 14%
  Population Mitochondria Different-Phenotype (%): 0%
  Population Mitotic Cells (%): 45%
  Population Normal (%): 93%
  Population Pyknosed Nuclei (%): 20%
  Population Tubulin-Different-Phenotype (%): 40%
  Total Cell Count: 104
[9]
  Population Apoptotic (%): 54%
  Population Fragmented Nuclei (%): 23%
  Population Healthy Nuclei (%): 61%
  Population Hoechst High Intensity Objects (%): 6%
  Population Membrane Permeable-Phenotype (%): 1%
  Population Mitochondria Different-Phenotype (%): 6%
  Population Mitotic Cells (%): 45%
  Population Normal (%): 93%
  Population Pyknosed Nuclei (%): 15%
  Population Tubulin-Different-Phenotype (%): 33%
  Total Cell Count: 171
[10]
  Population Apoptotic (%): 57%
  Population Fragmented Nuclei (%): 34%
  Population Healthy Nuclei (%): 54%
  Population Hoechst High Intensity Objects (%): 3%
  Population Membrane Permeable-Phenotype (%): 8%
  Population Mitochondria Different-Phenotype (%): 2%
  Population Mitotic Cells (%): 42%
  Population Normal (%): 96%
  Population Pyknosed Nuclei (%): 11%
  Population Tubulin-Different-Phenotype (%): 52%
  Total Cell Count: 129
[11]
  Population Apoptotic (%): 64%
  Population Fragmented Nuclei (%): 21%
  Population Healthy Nuclei (%): 64%
  Population Hoechst High Intensity Objects (%): 4%
  Population Membrane Permeable-Phenotype (%): 0%
  Population Mitochondria Different-Phenotype (%): 2%
  Population Mitotic Cells (%): 35%
  Population Normal (%): 95%
  Population Pyknosed Nuclei (%): 13%
  Population Tubulin-Different-Phenotype (%): 25%
  Total Cell Count: 134
[12]
  Population Apoptotic (%): 40%
  Population Fragmented Nuclei (%): 43%
  Population Healthy Nuclei (%): 42%
  Population Membrane Permeable-Phenotype (%): 11%
  Population Mitochondria Different-Phenotype (%): 0%
  Population Mitotic Cells (%): 60%
  Population Pyknosed Nuclei (%): 15%
  Population Tubulin-Different-Phenotype (%): 54%
  Total Cell Count: 105
